{"data": "Published values of several laboratories", "note": "Protocols differ between the studies behind these lines."}
{"Compound": "CCc1ccc(Cc2cc([C@@H]3O[C@H](CO)[C@@H](O)[C@H](O)[C@H]3O)cc3c2CCC3)cc1", "host": "male C57BL/6 mouse", "medium": "plasma", "route": "oral", "dose": "1 mg/kg", "Tmax [min]": 30}
{"Compound": "COc1nc(-c2cc(C)c(N[C@@H](C)c3ccc(F)cc3)nn2)ccc1-n1cnc(C)c1", "host": "male CD-1 mouse", "medium": "plasma", "route": "intravenous", "dose": "1 mg/kg", "setting": "single dose", "Tmax [min]": 4.98}
{"Compound": "Cc1ccc2cncc(N3CCc4c(cc(Cn5ccnc5)cc4-c4cn(C)nc4C(F)(F)F)C3=O)c2c1", "host": "male CD-1 mouse", "medium": "plasma", "route": "oral", "dose": "10 mg/kg", "Tmax [min]": 18}
{"Compound": "CN1C(=O)c2ccccc2[S@+]([O-])c2ccc(C(=O)NCCc3cccs3)cc21", "host": "male C57BL/6 mouse", "medium": "brain", "route": "intraperitoneal", "dose": "30 mg/kg", "setting": "single dose", "Tmax [min]": 15}
{"Compound": "COc1ccc(CNc2c3c(nc4ccc(C#N)cc24)CCN(C(C)=O)C3)cc1Cl", "host": "mouse", "medium": "plasma", "route": "intraperitoneal", "dose": "25 mg/kg", "Tmax [min]": 15}
{"Compound": "CS(=O)(=O)CCNCc1ccc(-c2ccc3ncnc(Nc4ccc(OCc5cccc(F)c5)c(Cl)c4)c3c2)o1", "host": "nude mouse", "medium": "plasma", "route": "oral", "dose": "200 mg/kg", "setting": "single dose", "Tmax [min]": 480}
{"Compound": "COc1ccc(C(O)COc2ccc(-c3csc(-c4ccc(OCC(O)c5ccc(OC)c(OC)c5)cc4)n3)cc2)cc1OC (centres unmarked)", "host": "C57BL/6 mouse", "medium": "plasma", "route": "oral", "dose": "75 mg/kg", "Tmax [min]": 60}
{"Compound": "CN1CCC[C@H](CN2c3ccccc3Sc3ccccc32)C1.O=C(O)CCC(=O)O", "host": "mouse", "medium": "plasma", "route": "oral", "dose": "64 mg/kg", "setting": "single dose", "Tmax [min]": 120}
{"Compound": "CN1CCN(C(=O)CN[C@@H]2C[C@H]2c2ccc(OCc3ccccc3)cc2)CC1", "host": "mouse", "medium": "plasma", "route": "intraperitoneal", "dose": "10 mg/kg", "Tmax [min]": 4.8}
{"Compound": "CC=Cc1ccc(O)c(OC)c1", "host": "mouse", "medium": "lung", "route": "intranasal", "dose": "100 mg/kg", "Tmax [min]": 5}
{"Compound": "CSc1cc(Oc2ccnc3[nH]c(=O)cnc23)ccc1NC(=O)Nc1cc(C(C)(C)C)nn1-c1ccccc1", "host": "BALB/c mouse", "medium": "plasma", "route": "intravenous", "dose": "2 mg/kg", "Tmax [min]": 60}
{"Compound": "NC(=O)c1cc(Oc2ccc(NC(=O)Nc3ccc(Cl)c(C(F)(F)F)c3)c(F)c2)cc[n+]1[O-]", "host": "mouse", "medium": "plasma", "route": "oral", "dose": "10 mg/kg", "setting": "single dose", "Tmax [min]": 450}
{"Compound": "C=CC(=O)N1CC2CC(n3nc(-c4ccc(C(=O)Nc5ccccn5)cc4)c4c(N)ncnc43)CC2C1 (centres unmarked)", "host": "SCID mouse", "medium": "plasma", "route": "oral", "dose": "0.2 mg/kg", "Tmax [min]": 15}
{"Compound": "CNCCN(C)c1cc(C#N)cc(CCc2cc(C)cc(N)n2)c1", "host": "male BALB/c mouse", "medium": "plasma", "route": "oral", "dose": "10 mg/kg", "Tmax [min]": 15}
{"Compound": "OC[C@H]1O[C@@H](c2ccc(Cl)c(Cc3ccc(O[C@H]4CCOC4)cc3)c2)[C@H](O)[C@@H](O)[C@@H]1O", "host": "CD-1 mouse", "medium": "plasma", "route": "intravenous", "dose": "5 mg/kg", "Tmax [min]": 4.8}
{"Compound": "O=C(c1nc2ccc(F)cc2[nH]1)c1c[nH]c2c(F)cccc12", "host": "female mouse", "medium": "plasma", "route": "intraperitoneal", "dose": "6 mg/kg", "Tmax [min]": "~15"}
{"Compound": "Cc1cc(C)cc(NC(=O)c2cnn(-c3ccc(C(C)C)cc3)c2C2CCNCC2)c1", "host": "SCID mouse", "medium": "plasma", "route": "oral", "dose": "50 mg/kg", "setting": "single dose", "Tmax [min]": "~300"}
{"Compound": "O=S(=O)(c1ccc(-c2ccc3nccc(Nc4ccncn4)c3c2)cc1)N1CCOCC1", "host": "female BALB/c mouse", "medium": "plasma", "route": "intraperitoneal", "dose": "10 mg/kg", "Tmax [min]": 15}
{"Compound": "CNC(=O)[C@H](Cc1c[nH]cn1)NC(=O)CN(CCCc1ccccc1)CC(=O)OC", "host": "male C57BL/6 mouse", "medium": "plasma", "route": "intraperitoneal", "dose": "30 mg/kg", "Tmax [min]": 10}
{"Compound": "COc1nc(-c2cc(C)c(N[C@@H](C)c3cc(F)cc(F)c3)nn2)ccc1-n1cnc(C)c1", "host": "male CD-1 mouse", "medium": "plasma", "route": "intravenous", "dose": "1 mg/kg", "setting": "single dose", "Tmax [min]": 4.98}
{"Compound": "CC(C)Oc1c(NC(=O)c2ccc(NC(=O)[C@H](CC(N)=O)NC(=O)c3ccc(NC(=O)c4ccc(C#N)cc4)cc3)cc2)ccc(C(=O)Nc2ccc(C(=O)O)cc2)c1O", "host": "male CD-1 mouse", "medium": "plasma", "route": "subcutaneous", "dose": "5 mg/kg", "setting": "single dose", "Tmax [min]": 100}
{"Compound": "CC1(C)CC[C@]2(C(=O)O)CC[C@]3(C)C(=CC[C@@H]4[C@@]5(C)C[C@@H](O)[C@H](OC(=O)/C=C/c6ccc(O)cc6)C(C)(C)[C@@H]5CC[C@]43C)[C@@H]2C1 (relative stereo)", "host": "mouse", "medium": "plasma", "route": "intraperitoneal", "dose": "85 µmol/kg", "setting": "single dose", "Tmax [min]": 30}
{"Compound": "CC(C)(C)c1ccc(O)c(CN(Cc2cc(C(C)(C)C)ccc2O)C2CCC(NC(N)=O)CC2)c1 (centres unmarked)", "host": "male C57BL/6 mouse", "medium": "plasma", "route": "intraperitoneal", "dose": "25 mg/kg", "setting": "single dose", "Tmax [min]": 15}
{"Compound": "COc1ccc2nccc(N3CCc4c(cc(Cn5ccnc5)cc4-c4cn(C)nc4C(F)(F)F)C3=O)c2c1", "host": "male CD-1 mouse", "medium": "plasma", "route": "oral", "dose": "50 mg/kg", "Tmax [min]": 78}
{"Compound": "CC(C)(Nc1nc(-c2ccccn2)nc2ccccc12)c1ccccn1", "host": "female BALB/c mouse", "medium": "plasma", "route": "oral", "dose": "50 mg/kg", "Tmax [min]": 342}
{"Compound": "CCc1cc(C(=O)NC)c2nccc(N3CCc4c(cc(Cn5ccnc5)cc4-c4cn(C)nc4C(F)(F)F)C3=O)c2c1", "host": "male CD-1 mouse", "medium": "plasma", "route": "oral", "dose": "50 mg/kg", "Tmax [min]": 48}
{"Compound": "CC(C)c1cnn2c(NCc3ccccc3)cc(NC[C@H]3CCNC[C@@H]3O)nc12", "host": "male CD-1 mouse", "medium": "plasma", "route": "oral", "Tmax [min]": 120}
{"Compound": "CC(C)(C)c1cc(NC(=O)Nc2ccc(Oc3ccnc4[nH]c(=O)cnc34)cc2F)n(-c2ccccc2)n1", "host": "BALB/c mouse", "medium": "plasma", "route": "intravenous", "dose": "2 mg/kg", "Tmax [min]": 4.98}
{"Compound": "COc1cc(C(=O)N2CCC(N3CCN(C)CC3)CC2)ccc1Nc1ncc2c(n1)N(C)c1ccccc1C(=O)N2C", "host": "mouse", "medium": "plasma", "route": "oral", "dose": "10 mg/kg", "Tmax [min]": 60}
